Measurements reported in ChEMBL document CHEMBL1255410, “Activity of the investigational fluoroquinolone finafloxacin against ciprofloxacin-sensitive and -resistant Acinetobacter baumannii isolates” (2010).

Experiments:
Assay type in all cases: functional
[1] = test system: Acinetobacter baumannii; experiment: Antimicrobial activity against Acinetobacter baumannii isolate 11 at pH 7.2
Method in brief: (§1)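 MIC by agar dilution on Mueller-Hinton agar under standard conditions (pH 7.2), against isolates with characterized gyrA/parC genes. Agar pH was checked after solidifying. Plates for both drugs were prepared the same day from freshly made media, and MICs were determined simultaneously with the pH 5.8 set.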

[2] = test system: Acinetobacter baumannii; experiment: Antimicrobial activity against Acinetobacter baumannii isolate 66 harboring GyrA Ser83-Leu mutation at pH 5.8
Method in brief: (§2)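 Agar dilution MIC on Mueller-Hinton agar acidified to pH 5.8 with HCl before the antibiotic-containing plates were poured. Agar pH was checked after solidifying. Plates were made the same day from fresh medium. Both fluoroquinolones were tested simultaneously against A. baumannii isolates with characterized gyrA/parC genes. MICs are in μg/ml.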

[3] = test system: Acinetobacter baumannii; experiment: Antimicrobial activity against Acinetobacter baumannii isolate 34 harboring GyrA Ser83-Leu mutation at pH 7.2
Method in brief: (§3)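 Agar dilution MIC on Mueller-Hinton agar. For the acidic condition, HCl was added to bring the agar to pH 5.8 before pouring the antibiotic plates, and the pH was checked after the agar set. The standard condition was pH 7.2. Both drugs' plates were made the same day from fresh medium, and MICs were read at the same time.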

[4] = test system: Acinetobacter baumannii; experiment: Antimicrobial activity against Acinetobacter baumannii isolate 35 harboring GyrA Ser83-Leu mutation at pH 5.8; method in brief: as §3
[5] = test system: Acinetobacter baumannii; experiment: Antimicrobial activity against Acinetobacter baumannii isolate 44 harboring GyrA Ser83-Leu and ParC Glu84-Lys mutation at pH 7.2; method in brief: as §3
[6] = test system: Acinetobacter baumannii; experiment: Antimicrobial activity against Acinetobacter baumannii isolate 52 harboring GyrA Ser83-Leu and ParC Ser80-Leu mutation at pH 5.8; method in brief: as §3
[7] = test system: Acinetobacter baumannii; experiment: Antimicrobial activity against Acinetobacter baumannii isolate 59 harboring GyrA Ser83-Leu and ParC Glu84-Lys mutation at pH 7.2
Method in brief: (§4)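 Agar dilution MIC on Mueller-Hinton agar under standard conditions (pH 7.2). Antibiotic-containing plates were made the same day from freshly prepared medium. Agar pH was checked after solidifying. Both fluoroquinolones were tested simultaneously against A. baumannii isolates with characterized gyrA/parC genes. MICs are in μg/ml.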

[8] = test system: Acinetobacter baumannii; experiment: Antimicrobial activity against Acinetobacter baumannii isolate 20 harboring GyrA Ser83-Leu mutation at pH 7.2; method in brief: as §1
[9] = test system: Acinetobacter baumannii; experiment: Antimicrobial activity against Acinetobacter baumannii isolate 32 harboring GyrA Ser83-Leu mutation at pH 7.2; method in brief: as §3
[10] = test system: Acinetobacter baumannii; experiment: Antimicrobial activity against adeB overexpressing Acinetobacter baumannii isolate 67 harboring GyrA Ser83-Leu and ParC Ser80-Leu mutation at pH 5.8; method in brief: as §2
[11] = test system: Acinetobacter baumannii; experiment: Antimicrobial activity against Acinetobacter baumannii isolate 20 harboring GyrA Ser83-Leu mutation at pH 5.8
Method in brief: (§5)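 MIC by agar dilution on Mueller-Hinton agar acidified to pH 5.8 with HCl before antibiotic-containing plates were poured. Agar pH was rechecked once the agar had solidified. Isolates had characterized gyrA/parC genes. Plates for both drugs were made the same day from fresh media, and MICs were read in parallel with the standard-pH set.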

[12] = test system: Acinetobacter baumannii; experiment: Antimicrobial activity against Acinetobacter baumannii isolate 15 at pH 7.2; method in brief: as §1
[13] = test system: Acinetobacter baumannii; experiment: Antimicrobial activity against Acinetobacter baumannii isolate 59 harboring GyrA Ser83-Leu and ParC Glu84-Lys mutation at pH 5.8; method in brief: as §2
[14] = test system: Acinetobacter baumannii; experiment: Antimicrobial activity against Acinetobacter baumannii isolate 49 harboring GyrA Ser83-Leu and ParC Ser80-Leu mutation at pH 5.8; method in brief: as §3
[15] = test system: Acinetobacter baumannii; experiment: Antimicrobial activity against Acinetobacter baumannii isolate 25 harboring GyrA Ser83-Leu mutation at pH 7.2; method in brief: as §1
[16] = test system: Acinetobacter baumannii; experiment: Antimicrobial activity against Acinetobacter baumannii isolate 56 harboring GyrA Ser83-Leu and ParC Ser80-Leu mutation at pH 5.8; method in brief: as §2
[17] = test system: Acinetobacter baumannii; experiment: Antimicrobial activity against Acinetobacter baumannii isolate 23 harboring GyrA Glu87-Gly mutation at pH 5.8; method in brief: as §5
[18] = test system: Acinetobacter baumannii; experiment: Antimicrobial activity against Acinetobacter baumannii isolate 36 harboring GyrA Ser83-Leu mutation at pH 5.8; method in brief: as §3
[19] = test system: Acinetobacter baumannii; experiment: Antimicrobial activity against Acinetobacter baumannii isolate 47 harboring GyrA Ser83-Leu and ParC Ser80-Phe mutation at pH 5.8; method in brief: as §3
[20] = test system: Acinetobacter baumannii; experiment: Antimicrobial activity against Acinetobacter baumannii isolate 49 harboring GyrA Ser83-Leu and ParC Ser80-Leu mutation at pH 7.2; method in brief: as §3
[21] = test system: Acinetobacter baumannii; experiment: Antimicrobial activity against Acinetobacter baumannii isolate 35 harboring GyrA Ser83-Leu mutation at pH 7.2; method in brief: as §3
[22] = test system: Acinetobacter baumannii; experiment: Antimicrobial activity against Acinetobacter baumannii isolate 51 harboring GyrA Ser83-Leu and ParC Ser80-Leu mutation at pH 5.8; method in brief: as §3
[23] = test system: Acinetobacter baumannii; experiment: Antimicrobial activity against Acinetobacter baumannii isolate 57 harboring GyrA Ser83-Leu and ParC Ser80-Phe mutation at pH 5.8; method in brief: as §2
[24] = test system: Acinetobacter baumannii; experiment: Antimicrobial activity against Acinetobacter baumannii isolate 16 at pH 5.8; method in brief: as §5
[25] = test system: Acinetobacter baumannii; experiment: Antimicrobial activity against Acinetobacter baumannii isolate 41 harboring GyrA Ser83-Leu mutation at pH 7.2; method in brief: as §3
[26] = test system: Acinetobacter baumannii; experiment: Antimicrobial activity against Acinetobacter baumannii isolate 5 at pH 7.2; method in brief: as §3
[27] = test system: Acinetobacter baumannii; experiment: Antimicrobial activity against Acinetobacter baumannii isolate 24 harboring GyrA Ser83-Leu mutation at pH 5.8; method in brief: as §5
[28] = test system: Acinetobacter baumannii; experiment: Antimicrobial activity against Acinetobacter baumannii isolate 54 harboring GyrA Ser83-Leu and ParC Ser80-Leu mutation at pH 5.8; method in brief: as §3
[29] = test system: Acinetobacter baumannii; experiment: Antimicrobial activity against Acinetobacter baumannii isolate 54 harboring GyrA Ser83-Leu and ParC Ser80-Leu mutation at pH 7.2; method in brief: as §3
[30] = test system: Acinetobacter baumannii; experiment: Antimicrobial activity against Acinetobacter baumannii isolate 4 at pH 5.8
Method in brief: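 Agar dilution MIC on Mueller-Hinton agar acidified with HCl before pouring antibiotic plates; agar pH checked after setting. Isolate has characterized gyrA/parC genes. Plates made the same day from fresh medium, and both drugs tested at the same time. Read-out: MIC (μg/ml).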

[31] = test system: Acinetobacter baumannii; experiment: Antimicrobial activity against Acinetobacter baumannii isolate 17 at pH 7.2; method in brief: as §1
[32] = test system: Acinetobacter baumannii; experiment: Antimicrobial activity against Acinetobacter baumannii isolate 9 at pH 7.2; method in brief: as §4
[33] = test system: Acinetobacter baumannii; experiment: Antimicrobial activity against Acinetobacter baumannii isolate 41 harboring GyrA Ser83-Leu mutation at pH 5.8; method in brief: as §3
[34] = test system: Acinetobacter baumannii; experiment: Antimicrobial activity against Acinetobacter baumannii isolate 23 harboring GyrA Glu87-Gly mutation at pH 7.2; method in brief: as §1
[35] = test system: Acinetobacter baumannii; experiment: Antimicrobial activity against Acinetobacter baumannii isolate 14 at pH 5.8; method in brief: as §5
[36] = test system: Acinetobacter baumannii; experiment: Antimicrobial activity against Acinetobacter baumannii isolate 7 at pH 5.8; method in brief: as §2
[37] = test system: Acinetobacter baumannii; experiment: Antimicrobial activity against Acinetobacter baumannii isolate 10 at pH 5.8; method in brief: as §5
[38] = test system: Acinetobacter baumannii; experiment: Antimicrobial activity against Acinetobacter baumannii isolate 42 harboring GyrA Ser83-Leu mutation at pH 7.2; method in brief: as §3
[39] = test system: Acinetobacter baumannii; experiment: Antimicrobial activity against Acinetobacter baumannii isolate 15 at pH 5.8; method in brief: as §5
[40] = test system: Acinetobacter baumannii; experiment: Antimicrobial activity against Acinetobacter baumannii isolate 28 harboring GyrA Ser83-Leu mutation at pH 7.2; method in brief: as §1

Measured: MIC

O=C(O)c1cn(C2CC2)c2cc(N3CCNCC3)c(F)cc2c1=O [CIPROFLOXACIN]
2 µg/mL: [8] | [36] | [37]
128 µg/mL: [2] | [4] | [7] | [18] | [20] | [29]
0.12 µg/mL: [26]
4 µg/mL: [11] | [15] | [24] | [34] | [35] | [39] | [40]
0.25 µg/mL: [1] | [32]
1 µg/mL: [12] | [30] | [31]
32 µg/mL: [5] | [17] | [27]
8 µg/mL: [3] | [21]
16 µg/mL: [9] | [25] | [38]
> 128 µg/mL: all other assays above

N#Cc1c(N2C[C@@H]3NCCO[C@H]3C2)c(F)cc2c(=O)c(C(=O)O)cn(C3CC3)c12 [FINAFLOXACIN]
32 µg/mL: [29]
0.03 µg/mL: [30]
4 µg/mL: [10] | [16] | [19] | [23] | [28]
2 µg/mL: [2] | [4] | [6] | [14] | [18] | [22] | [27] | [33]
0.25 µg/mL: [1] | [26] | [32] | [35]
64 µg/mL: [7]
0.06 µg/mL: [11] | [36]
0.12 µg/mL: [24] | [37] | [39]
1 µg/mL: [8] | [12] | [17] | [31]
8 µg/mL: [13] | [34]
16 µg/mL: all other assays above
